Active and inactive are the calls of the source. The rule behind the calls is not given here.
Tests used:
[1] = Lethal dose in mouse, in groups of ten; assay type: toxicity, organism-based; settings: in vivo
Mus musculus [2] = species: Mus musculus; experiment: Compound was evaluated for maximal electroshock antagonism (MES) against mice; assay type: functional
How it was run: (§1)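 Male HLa (ICR) BR mice, groups of eight to ten, dosed ip (aqueous solution) 15 min before transcorneal electroshock (50 mA, 0.2 s). End point: abolition of tonic hind-limb extension; quantal ED50 by Litchfield-Wilcoxon.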

Mus musculus [3] = species: Mus musculus; experiment: Righting ability was determined in mice before rapid rolling (unaroused); assay type: functional
How it was run: (§2)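 Male Simonsen (ICR) fBR mice, 18-24 g, groups of ten, dosed with aqueous compound. Righting ability checked before (unaroused) and after (aroused) rapid rolling in the hand; ED50 by Litchfield-Wilcoxon method.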

Mus musculus [4] = species: Mus musculus; experiment: Compound was evaluated for antagonism of reserpine induced hypothermia.; assay type: functional
How it was run: (§3)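 Male HLa (ICR) BR mice, 18-24 g, in groups of eight; reserpine 5 mg/kg ip given 2 h before oral test compound as aqueous solution. Rectal temperature taken hourly; 1-4-h hypothermia assessed by analysis of variance.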

[5] = HPLC capacity factor (k'); assay type: ADME
Mus musculus [6] = species: Mus musculus; experiment: Mouse behavior activity was determined;D= Depressant; assay type: functional, organism-based
How it was run: (§4)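 Male Simonsen (ICR) fBR mice, 18-24 g, groups of three, given 3, 10, 30, 100, 300 or 1000 mg/kg ip as aqueous solution and observed for behavioral profile; deaths followed up to 7 days.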

Mus musculus [7] = species: Mus musculus; experiment: Compound was evaluated for maximal electroshock antagonism (MES) against mice; Inactive.; assay type: functional, organism-based; how it was run: as §1
Mus musculus [8] = species: Mus musculus; experiment: Mouse behavior activity was determined; Dwk=Depressant Weak; assay type: functional, organism-based; how it was run: as §4
Mus musculus [9] = species: Mus musculus; experiment: Evaluated for antagonism of reserpine induced hypothermia;I= Inactive; assay type: functional, organism-based; how it was run: as §3
Mus musculus [10] = experiment: Compound was evaluated in vivo for reserpine hypothermia after oral administration in mouse. Minimum active dose was reported, with the percent reversal at 10 mg/kg in parenthesis; I=inactive; assay type: functional, organism-based; design: dose 10 mg/kg; how it was run: as §3
Mus musculus [11] = species: Mus musculus; experiment: Compound was evaluated for maximal electroshock antagonism (MES) against mice; I=inactive; assay type: functional, organism-based; how it was run: as §1
Mus musculus [12] = species: Mus musculus; experiment: Evaluated for antagonism of reserpine induced hypothermia; assay type: functional; how it was run: as §3
Mus musculus [13] = species: Mus musculus; experiment: Mouse behavior activity was determined; Dwk= Depressant(Weak); assay type: functional, organism-based; how it was run: as §4
Mus musculus [14] = species: Mus musculus; experiment: Mouse behavior activity was determined; S-D=Stimulant-Depressant; assay type: functional, organism-based; how it was run: as §4
Mus musculus [15] = experiment: Compound was evaluated in vivo for reserpine hypothermia after oral administration in mouse. Minimum active dose was reported; rigidity was potentiated by compound.; assay type: functional, organism-based; how it was run: as §3
Mus musculus [16] = experiment: Evaluated in vivo for reserpine hypothermia after oral administration in mouse. Minimum active dose was reported; Inactive; assay type: functional, organism-based; how it was run: as §3
Mus musculus [17] = species: Mus musculus; experiment: Mouse behavior activity was determined; Inactive; assay type: functional, organism-based; how it was run: as §4
Mus musculus [18] = species: Mus musculus; experiment: Compound was evaluated for maximal electroshock antagonism (MES) against mice; Inactive; assay type: functional, organism-based; how it was run: as §1
Mus musculus [19] = species: Mus musculus; experiment: Compound was evaluated for maximal electroshock antagonism (MES) against mice;I= Inactive; assay type: functional, organism-based; how it was run: as §1
Mus musculus [20] = species: Mus musculus; experiment: Mouse behavior activity was determined; D = Depressant; assay type: functional, organism-based
How it was run: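 Male Simonsen (ICR) fBR mice (18-24 g) given 3, 10, 30, 100, 300 or 1000 mg/kg ip as aqueous solution and observed for behaviour in groups of three.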

Mus musculus [21] = species: Mus musculus; experiment: Righting ability was determined in mice […] rapid rolling (aroused); assay type: functional; how it was run: as §2
[22] = Compound was evaluated for lethal dose in mouse in groups of ten (values in parentheses indicates 95% confidence limits); assay type: toxicity, organism-based; settings: in vivo
Mus musculus [23] = species: Mus musculus; experiment: Compound was evaluated for antagonism of reserpine induced hypothermia;I= Inactive.; assay type: functional, organism-based
How it was run: (§5)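 Male HLa (ICR) BR mice (18-24 g), groups of eight, dosed ip with 5 mg/kg reserpine 2 h before oral test compound given as aqueous solution. Rectal temperature measured hourly; 1-4-h thermia assessed by analysis of variance.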

Mus musculus [24] = experiment: Compound was evaluated in vivo for reserpine hypothermia after oral administration in mouse. Minimum active dose was reported, with the percent reversal at 10 mg/kg in parenthesis.; assay type: functional; how it was run: as §5
Mus musculus [25] = experiment: Compound was evaluated in vivo for reserpine hypothermia after oral administration in mouse. Minimum active dose was reported; Inactive; assay type: functional, organism-based; how it was run: as §3
Mus musculus [26] = species: Mus musculus; experiment: Mouse behavior activity was determined; Dwk= Depressant Weak; assay type: functional, organism-based; how it was run: as §4
Mus musculus [27] = species: Mus musculus; experiment: Compound was evaluated for maximal electroshock antagonism (MES) against mice (values in parentheses indicates 95% confidence limits); assay type: functional
How it was run: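 Male HLa (ICR) BR mice, groups of eight to ten, given compound ip as aqueous solution 15 min before transcorneal electroshock (50 mA, 0.2 s). End point was abolition of tonic hind-limb extension; quantal ED50 derived by Litchfield-Wilcoxon.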

Mus musculus [28] = species: Mus musculus; experiment: Righting ability was determined in mice after rapid rolling (aroused); assay type: functional; how it was run: as §2
Mus musculus [29] = experiment: Compound was evaluated in vivo for reserpine hypothermia after oral administration in mouse.; assay type: functional; how it was run: as §3
Mus musculus [30] = species: Mus musculus; experiment: Compound was evaluated for antagonism of reserpine induced hypothermia;. 5-2.5 excessive variability.; assay type: functional, organism-based; how it was run: as §3
Mus musculus [31] = species: Mus musculus; experiment: Mouse behavior activity was determined;D= Depressant.; assay type: functional, organism-based
Mus musculus [32] = experiment: Compound was evaluated for maximal electroshock antagonism (MES) against mice; Inactive at 30 mg/kg; assay type: functional, organism-based; design: dose 30 mg/kg; how it was run: as §1
Rattus norvegicus [33] = species: Rattus norvegicus; experiment: Inhibition of the NE [3H]Norepinephrine uptake by rat brain slices In vitro; assay type: functional
Mus musculus [34] = species: Mus musculus; experiment: Inhibition of radioactive NE [3H]norepinephrine uptake into mouse heart; assay type: functional
How it was run: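 Mice dosed ip (aqueous solution) before iv [3H]NE; hearts removed 3 h after label, washed, weighed, dissolved in Protosol and counted as dpm per mg tissue. Dose-response from linear regression.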

Rattus norvegicus [35] = species: Rattus norvegicus; experiment: Inhibition of the 5-HT [14C]5-HT uptake by rat brain slices In vitro; assay type: functional
How it was run: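 Rat cerebral cortex slices, 5 mg tissue per mL Krebs-Henseleit buffer, incubated at 37 °C with [3H]NE or [14C]5-HT; blanks at 4 °C, undosed controls. Stopped after 20 min by filtration; slice radioactivity counted; IC50 from linear regression of uptake inhibition.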

Mus musculus [36] = experiment: Reserpine hypothermia antagonism in mouse administered perorally with 5 mg/kg of reserpine 2 hour prior to test compound administration; assay type: functional; settings: route oral
Mus musculus [37] = experiment: Evaluated in vivo for reserpine hypothermia after oral administration in mouse. Minimum active dose was reported; 10-30% reduction; assay type: functional, organism-based; how it was run: as §3

CCOC(=O)NC1=NC(c2cccc(Cl)c2)CN1C (stereo unspecified)
LD50 [1]: 300 mg/kg | ED50 (Mus musculus [2]): 74 mg/kg | Loss of righting reflex (Mus musculus [3]): 70 mg/kg | HYPO (Mus musculus [4]): <0.5 mg/kg | Log k' [5]: 0.78 | Mouse behavior activity (Mus musculus [6]): Depressant

CCCCCCc1ccc(C2CN=C(NC(=O)OC)N2)cc1 (stereo unspecified)
LD50 [1]: 200 mg/kg | ED50 (Mus musculus [7]): inactive | Mouse behavior activity (Mus musculus [8]): Depressant - weak | HYPO (Mus musculus [9]): inactive | Log k' [5]: 2.28

COC(=O)NC1=NC(c2ccc(C=O)cc2)CN1C (stereo unspecified)
ED50 (Mus musculus [10]): inactive | LD50 [1]: > 300 mg/kg | ED50 (Mus musculus [11]): inactive | HYPO (Mus musculus [12]): >0.5 mg/kg | Mouse behavior activity (Mus musculus [13]): Depressant - weak | Log k' [5]: -0.53

COC(=O)NC1=NC(c2ccccc2)CN1C (stereo unspecified)
LD50 [1]: 200 mg/kg | ED50 (Mus musculus [2]): 107 mg/kg | Mouse behavior activity (Mus musculus [14]): Stimulant-Depressant | P (Mus musculus [15]): rigidity was potentiated by compound | Log k' [5]: 0.06

COC(=O)NC1=NC(c2ccc(CO)cc2)CN1C (stereo unspecified)
ED50 (Mus musculus [16]): inactive | Mouse behavior activity (Mus musculus [17]): inactive | LD50 [1]: > 1000 mg/kg | HYPO (Mus musculus [12]): <0.5 mg/kg | Log k' [5]: -0.76 | ED50 (Mus musculus [18]): inactive

CCOC(=O)NC1=NC(c2cccc(Br)c2)CN1 (stereo unspecified)
HYPO (Mus musculus [12]): <0.5 mg/kg | Log k' [5]: 0.77 | ED50 (Mus musculus [19]): inactive

CNC1=Nc2ccc(Cl)cc2C(c2ccccc2)=[N+]([O-])C1 [CHLORDIAZEPOXIDE]
Mouse behavior activity (Mus musculus [20]): Depressant | Loss of righting reflex (Mus musculus [21]): 140 mg/kg | LD50 [22]: 254 mg/kg | Loss of righting reflex (Mus musculus [3]): 53 mg/kg | HYPO (Mus musculus [23]): inactive | ED50 (Mus musculus [24]): 5 mg/kg

COC(=O)NC1=NC(c2ccc([S+](C)[O-])cc2)CN1C (stereo unspecified)
ED50 (Mus musculus [25]): inactive | LD50 [1]: > 1000 mg/kg | Mouse behavior activity (Mus musculus [8]): Depressant Weak | HYPO (Mus musculus [9]): inactive | Log k' [5]: -1.03 | ED50 (Mus musculus [18]): inactive

CCC(=O)NC1=NC(c2ccccc2)CN1 (stereo unspecified)
LD50 [1]: 500 mg/kg | HYPO (Mus musculus [12]): >20 mg/kg | ED50 (Mus musculus [2]): 75 mg/kg | Mouse behavior activity (Mus musculus [26]): Depressant | Log k' [5]: 0.17

COC(=O)NC1=NC(c2ccc(Cl)cc2)CN1C (stereo unspecified)
ED50 (Mus musculus [25]): inactive | LD50 [1]: 200 mg/kg | ED50 (Mus musculus [2]): 66 mg/kg | Log k' [5]: 0.54 | Mouse behavior activity (Mus musculus [6]): Depressant

COC(=O)NC1=NC(c2ccccc2[S+](C)[O-])CN1C (stereo unspecified)
ED50 (Mus musculus [25]): inactive | Log k' [5]: -0.87

CCC1(c2ccccc2)C(=O)NC(=O)NC1=O [PHENOBARBITAL]
Mouse behavior activity (Mus musculus [20]): Depressant | Loss of righting reflex (Mus musculus [21]): 107 mg/kg | LD50 [22]: 222 mg/kg | Loss of righting reflex (Mus musculus [3]): 60 mg/kg | ED50 (Mus musculus [27]): 15 mg/kg | ED50 (Mus musculus [24]): 22 mg/kg

COC(=O)NC1=NC(c2cccc(C)c2)CN1 (stereo unspecified)
Loss of righting reflex (Mus musculus [28]): 157 mg/kg | LD50 [1]: 500 mg/kg | ED50 (Mus musculus [29]): 51 mg/kg | HYPO (Mus musculus [30]): excessive variability | ED50 (Mus musculus [2]): 100 mg/kg | Mouse behavior activity (Mus musculus [31]): Depressant | Loss of righting reflex (Mus musculus [3]): 100 mg/kg | Log k' [5]: 0.26

CCOC(=O)NC1=NC(c2cccc(F)c2)CN1C (stereo unspecified)
ED50 (Mus musculus [16]): inactive | ED50 (Mus musculus [32]): inactive | HYPO (Mus musculus [4]): <0.5 mg/kg | Log k' [5]: 0.51

CN(C)CCCN1c2ccccc2CCc2ccccc21 [IMIPRAMINE]
IC50 (Rattus norvegicus [33]): 3.8 µM | HYPO (Mus musculus [12]): <0.5 mg/kg | ED50 (Mus musculus [2]): 15 mg/kg | ED50 (Mus musculus [34]): 6.7 mg/kg | Mouse behavior activity (Mus musculus [14]): Stimulant | IC50 (Rattus norvegicus [35]): 5.3 µM | Reserpine hypothermia (Mus musculus [36]): 0.63 mg/kg

CCOC(=O)NC1=NC(c2ccc(C(C)C)cc2)CN1 (stereo unspecified)
LD50 [1]: 200 mg/kg | ED50 (Mus musculus [37]): 10-30% reduction | Mouse behavior activity (Mus musculus [8]): Depressant - weak | HYPO (Mus musculus [9]): inactive | Log k' [5]: 1.3 | ED50 (Mus musculus [18]): inactive

Source: ChEMBL document CHEMBL1122650, “Synthesis and central nervous system properties of 2-[(alkoxycarbonyl)amino]-4(5)-phenyl-2-imidazolines” (J Med Chem, 1984)
